According to ChEMBL document CHEMBL1141612, “Glyconanobiotics: Novel carbohydrated nanoparticle antibiotics for MRSA and Bacillus anthracis” (2008):
In brackets after ≈: the same amount, converted by molar mass.

Legend:
Assay type in all cases: functional
Staphylococcus aureus [1] = test: Antibacterial activity against Staphylococcus aureus ATCC 25923 after 24 hrs by broth dilution MIC assay; settings: ATCC 25923, 24 h
Outline: (§1)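 Broth serial dilution. For nanoparticle emulsions, the drug content is assumed equal to the amount used in the polymerization, expressed as µg drug per mL of undiluted emulsion.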

Staphylococcus aureus [2] = test: Antibacterial activity against methicillin-resistant Staphylococcus aureus ATCC 43300 after 24 hrs by broth dilution MIC assay; settings: ATCC 43300, 24 h; outline: as §1
Bacillus anthracis = test: Antibacterial activity against Bacillus anthracis after 24 hrs by broth dilution MIC assay; outline: as §1

Row | Compound | MIC (Staphylococcus aureus [1]) | MIC (Staphylococcus aureus [2]) | MIC (Bacillus anthracis)
1 | C=CC(=O)O[C@@H]1[C@@H]2OC(C)(C)O[C@@H]2O[C@@H]1C(COC(C)=O)OC(=O)CCC(=O)N[C@@H]1C(=O)N2C1SC(C)(C)[C@@H]2C(=O)O (stereo partly specified) | > 256 mg/L | > 256 mg/L | > 256 mg/L
2 | C=CC(=O)O[C@@H]1[C@@H]2OC(C)(C)O[C@@H]2O[C@@H]1C(COC(C)=O)OC(=O)CCC(=O)N1CCN(c2cc3c(cc2F)c(=O)c(C(=O)O)cn3C2CC2)CC1 (stereo partly specified) [CIPROFLOXACIN ACRYLATE] | 32 mg/L (≈ 43.9 µM) | 32 mg/L (≈ 43.9 µM) | 16 mg/L (≈ 21.9 µM)
3 | C=CC(=O)O[C@@H]1[C@H]2OC(C)(C)O[C@H]2O[C@@H]1C(COC(=O)CCC(=O)O[C@H]1C(=O)N(SC(C)CC)[C@H]1c1ccccc1Cl)OC(=O)CCC(=O)O[C@H]1C(=O)N(SC(C)CC)[C@H]1c1ccccc1Cl (stereo partly specified) [LACTAM MONOMER] | 128 mg/L (≈ 127 µM) | 128 mg/L (≈ 127 µM) | 64 mg/L (≈ 63.4 µM)
4 | CC1(C)S[C@@H]2[C@H](NC(=O)Cc3ccccc3)C(=O)N2[C@H]1C(=O)O [PENICILLIN G] | 0.012 mg/L (≈ 0.0359 µM) | 16 mg/L (≈ 47.8 µM) | –
